Assay results: ChEMBL document CHEMBL2390841, “1,1-Difluoroethyl-substituted triazolothienopyrimidines as inhibitors of a human urea transport protein (UT-B): new analogs and binding model” (Bioorg Med Chem Lett, 2013)

Legend:
[1] = test system: Liver microsomes; assay: Metabolic stability in rat liver microsomes assessed as parent compound remaining after 30 mins; type: ADME, Microsome; conditions: 0.5 h
Procedure, shortened: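 Compounds are incubated 30 min with rat liver microsomes plus NADPH, then organic-extracted and analysed by LCMS. Value is percent parent remaining.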

[2] = target: T1, Urea transporter 1 (Mus musculus, UniProt Q8VHL0); assay: Inhibition of UT-B in mouse acetamide-loaded erythrocyte assessed as increase of hypotonic lysis
T1 sequence (Q8VHL0 whole entry): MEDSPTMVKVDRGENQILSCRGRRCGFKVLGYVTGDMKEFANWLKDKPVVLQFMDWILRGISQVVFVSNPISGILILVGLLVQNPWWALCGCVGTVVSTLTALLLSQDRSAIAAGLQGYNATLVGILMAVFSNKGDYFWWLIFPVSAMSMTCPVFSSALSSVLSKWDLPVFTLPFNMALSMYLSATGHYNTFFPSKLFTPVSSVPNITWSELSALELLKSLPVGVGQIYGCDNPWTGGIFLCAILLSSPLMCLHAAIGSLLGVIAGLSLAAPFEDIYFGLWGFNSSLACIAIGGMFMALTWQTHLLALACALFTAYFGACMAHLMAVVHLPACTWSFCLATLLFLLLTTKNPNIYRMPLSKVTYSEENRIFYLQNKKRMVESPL
Procedure, shortened: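 Erythrocytes preloaded with acetamide are diluted into isosmolar PBS. Hypotonic lysis is read as near-infrared light absorbance; blocking UT-B-mediated acetamide efflux increases lysis. IC50 comes from a fit to a single-site saturation model.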

Row | Stability [1] [%] | IC50 [2] [nM] | SMILES
1 | < 5 |  | CCc1ccc(S(=O)(=O)c2nnn3c2nc(NCc2cccs2)c2sccc23)cc1
2 | 22 | 38 | Cc1csc(CNc2nc3c(S(=O)(=O)c4ccc(C(C)(F)F)cc4)nnn3c3ccsc23)c1
3 | 47 | 43 | CC(F)(F)c1ccc(S(=O)(=O)c2nnn3c2nc(NCc2ccsc2)c2sccc23)cc1
4 | 14 | 353 | CC(F)(F)c1ccc(S(=O)(=O)c2nnn3c2nc(NCc2ccco2)c2sccc23)cc1
5 | 79 | > 800 | CC(F)(F)c1ccc(S(=O)(=O)c2nnn3c2nc(NCc2ccccc2)c2sccc23)cc1
6 | 75 | > 800 | CC(F)(F)c1ccc(S(=O)(=O)c2nnn3c2nc(NCC2CC2)c2sccc23)cc1
7 | 24 | > 800 | CC(F)(F)c1ccc(S(=O)(=O)c2nnn3c2nc(NCC2CCC2)c2sccc23)cc1
